# Reference: ChEMBL document CHEMBL1121910, “N-(Methanesulfonyl)-16-phenoxyprostaglandincarboxamides: tissue-selective, uterine stimulants” (1981)
# Key:
# [1] = tested on: Cavia porcellus; experiment: Percent protection against histamine-induced bronchoconstriction in conscious guinea pig.; format: functional; parameters: concentration or dose not given beside the values
# [2] = tested on: Cavia porcellus; experiment: Relative ability to cause abortion in conscious guinea pigs compared to PGE-2.; format: functional
# [3] = tested on: Rattus norvegicus; experiment: Relative potency (50 ug/kg) for inhibition of pentagastrin-stimulated gastric acid secretion in anesthetized rats; format: functional, Stomach
# [4] = tested on: Canis familiaris; experiment: Compound versus PGE-2 (0.1 ug/kg, iv) was tested for effects on blood pressure in anesthetized dogs; format: functional, Canis lupus familiaris
# In short: (§1)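 Anesthetized dogs responsive to PGE2 (at least two per compound); iv dosing. Blood pressure threshold dose expressed relative to PGE2 reference at 0.1 μg/kg iv; direction noted as depressor (−) or pressor (+).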
# [5] = species: Cavia porcellus; experiment: Relative spasmogenic potency in an in vitro guinea pig uteri assay.; format: functional
# [6] = tested on: Canis familiaris; experiment: Compound versus PGE-2 (0.1 ug/kg, iv) was tested for effects on blood pressure in anesthetized dogs; Depressor; format: functional, Canis lupus familiaris; in short: as §1
# [7] = tested on: Mus musculus; experiment: Relative potency of compound versus PGE-2 (0.3-3.0mg/mL, iv)for induction of diarrhoea in conscious mice; format: functional
# In short: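 Groups of six conscious mice, iv. Relative potency was estimated from concentration-response curves for diarrhea induction against PGE2 given at 0.3–3.0 mg/kg iv.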
# [8] = tested on: Mus musculus; experiment: Relative potency of compound versus PGE-2 (0.3-3.0mg/mL, iv) for induction of diarrhoea in conscious mice; NE = no effect at one tenth the minimum effective dose for PGE-2; format: functional, organism-based
# [9] = tested on: Mus musculus; experiment: Relative potency of compound versus PGE-2 (0.3-3.0mg/mL, iv) for induction of diarrhoea in conscious mice; NE = no effect at 10 times the ED50 for PGE-2; format: functional, organism-based
# [10] = tested on: Mus musculus; experiment: Relative potency of compound versus PGE-2 (0.3-3.0mg/mL, iv) for induction of diarrhoea in conscious mice; Depressor; format: functional
# [11] = tested on: Canis familiaris; experiment: Compound versus PGE-2 (0.1 ug/kg, iv) was tested for effects on blood pressure in anesthetized dogs; Pressor; format: functional, Canis lupus familiaris; in short: as §1
Structure (SMILES),Protection [1] [%],Relative potency [2],Relative potency [3],Relative potency [4],Relative potency [5],Relative threshold dose [6],Relative potency [7],Relative potency [8],Relative potency [6],Relative potency [9],Relative potency [10],Relative threshold dose [11]
O=C(CCC/C=C\C[C@H]1C(=O)C[C@@H](O)C1/C=C/[C@@H](O)COc1ccccc1)NS(=O)(=O)c1ccccc1 (stereo not given in full),13,1000,370,<0.5,5,–,–,–,–,–,–,–
CS(=O)(=O)NC(=O)CCC/C=C\C[C@H]1C(=O)C[C@@H](O)C1/C=C/[C@@H](O)COc1ccc(F)cc1 (stereo not given in full),3,3000,–,–,120,–,–,–,–,–,–,–
O=C(O)CCC/C=C\C[C@H]1C(=O)C[C@@H](O)C1/C=C/[C@@H](O)COc1ccccc1 (stereo not given in full),9,300,530,–,75,10,150,–,–,–,–,–
CS(=O)(=O)NC(=O)CCC/C=C\C[C@H]1C(=O)C[C@@H](O)C1/C=C/[C@@H](O)COc1cccc(C(F)(F)F)c1 (stereo not given in full),16,<100,–,<0.5,0.5,–,–,No effect,–,–,–,–
CS(=O)(=O)NC(=O)CCC/C=C\C[C@H]1C(=O)C=CC1/C=C/[C@@H](O)COc1ccccc1 (stereo not given in full),9,<100,200,–,0.2,2.5,10,–,–,–,–,–
CCS(=O)(=O)NC(=O)CCC/C=C\C[C@H]1C(=O)C[C@@H](O)C1/C=C/[C@@H](O)COc1ccccc1 (stereo not given in full),9,3000,–,–,85,–,–,–,1,–,–,–
CS(=O)(=O)NC(=O)CCC/C=C\C[C@H]1C(=O)C[C@@H](O)C1/C=C/[C@@H](O)COc1ccc(Cl)cc1 (stereo not given in full),9,10000,1200,–,90,–,–,–,0.5,–,–,–
CS(=O)(=O)NC(=O)CCC/C=C\C[C@H]1C(=O)C[C@@H](O)C1/C=C/[C@@H](O)COc1cccc(Cl)c1 (stereo not given in full),28,1000,140,–,46,–,–,–,–,–,–,–
COc1cccc(OC[C@H](O)/C=C/C2[C@H](O)CC(=O)[C@@H]2C/C=C\CCCC(=O)NS(C)(=O)=O)c1 (stereo not given in full),25,<1000,0,<0.5,1,–,–,–,–,No effect,–,–
CCCCC(C)(C)[C@H](O)/C=C/C1[C@H](O)CC(=O)[C@@H]1C/C=C\CCCC(=O)O (stereo not given in full),41,<100,400,–,33,10,5300,–,–,–,–,–
CS(=O)(=O)NC(=O)CCC/C=C\C[C@H]1C(=O)C[C@@H](O)C1/C=C/[C@@H](O)CCc1ccccc1 (stereo not given in full),0,<100,–,2.5,75,–,–,–,–,–,2.5,–
CS(=O)(=O)NC(=O)CCC/C=C\C[C@@H]1C(/C=C/[C@@H](O)COc2ccccc2)[C@H](O)C[C@@H]1O (stereo not given in full),3,1000,–,10,10,–,–,–,–,–,–,–
CS(=O)(=O)NC(=O)CCC/C=C\C[C@H]1C(=O)C[C@@H](O)C1/C=C/[C@@H](O)COc1cccs1 (stereo not given in full),28,300,–,0.5,50,–,–,–,–,–,–,–
CS(=O)(=O)NC(=O)CCC/C=C\C[C@H]1C(=O)C[C@@H](O)[C@@H]1/C=C/[C@@H](O)COc1ccccc1 [SULPROSTONE],10,3000,450,–,115,–,–,–,0.5,–,–,–
CS(=O)(=O)NC(=O)CCC/C=C\CC1=C(/C=C/[C@@H](O)COc2ccccc2)CCC1=O,0,<100,80,–,1.2,–,60,–,–,–,–,10
CCCCC[C@H](O)/C=C/[C@H]1[C@H](O)CC(=O)[C@@H]1C/C=C\CCCC(=O)O [DINOPROSTONE],100,100,100,–,100,–,100,–,–,–,–,–
Cc1cccc(OC[C@H](O)/C=C/C2[C@H](O)CC(=O)[C@@H]2C/C=C\CCCC(=O)NS(C)(=O)=O)c1 (stereo not given in full),44,<1000,125,–,4,–,–,No effect,0.5,–,–,–
COc1ccc(OC[C@H](O)/C=C/C2[C@H](O)CC(=O)[C@@H]2C/C=C\CCCC(=O)NS(C)(=O)=O)cc1 (stereo not given in full),13,< 1000,600,<0.5,10,–,–,–,–,–,–,–
